Measurements taken from ChEMBL document CHEMBL1128719, “The synthesis, structure-activity, and structure-side effect relationships of a series of 8-alkoxy- and 5-amino-8-alkoxyquinolone antibacterial agents” (J Med Chem, 1995).
Converted amounts (≈) assume the structure as drawn.

Experiments:
[1] = tested on: V79; test: Clonogenic cytotoxicity against Chinese hamster V-79 cells; type: functional, cell-based; conditions: Cricetulus griseus
[2] = tested on: Cutibacterium acnes; test: In vitro antibacterial activity was tested for Propion acnes PA5-1; type: functional
Summary of the method: (§1)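 Microtitration (microdilution) MIC determination in μg/mL against a panel of Gram-positive, Gram-negative and anaerobic organisms. Values come from duplicate or triplicate experiments and are stated accurate to ±50%.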

[3] = tested on: Peptoniphilus asaccharolyticus; test: In vitro antibacterial activity was tested for Pepto asac PA 3-1; type: functional; summary of the method: as §1
[4] = tested on: Providencia rettgeri; test: In vitro antibacterial activity was tested for Providencia rettgeri H1771; type: functional; summary of the method: as §1
[5] = tested on: Bacteroides fragilis; test: In vitro antibacterial activity against Bacteroides fragilis BFA; type: functional; summary of the method: as §1
[6] = tested on: Enterobacter cloacae; test: In vitro antibacterial activity was tested for Enterobacter cloacae HA2646; type: functional
[7] = tested on: Clostridium perfringens; test: In vitro antibacterial activity against Clostridium perfringens CP 3-1; type: functional
[8] = tested on: Staphylococcus aureus; test: In vitro antibacterial activity was tested for Staphylococcus aureus UC-76; type: functional; summary of the method: as §1
[9] = tested on: Streptococcus pyogenes; test: In vitro antibacterial activity was tested for Streptococcus pyogenes C203; type: functional; summary of the method: as §1
[10] = tested on: Clostridioides difficile; test: In vitro antibacterial activity was tested for Clostridium diff CD1-1; type: functional
[11] = tested on: Klebsiella pneumoniae; test: In vitro antibacterial activity was tested for Klebsiella pneumoniae MGH-2; type: functional; summary of the method: as §1
[12] = tested on: Enterococcus faecalis; test: In vitro antibacterial activity was tested for Streptococcus faecalis MGH-2; type: functional; summary of the method: as §1
[13] = tested on: Streptococcus pneumoniae; test: In vitro antibacterial activity was tested for Streptococcus pneumoniae SV-1; type: functional; summary of the method: as §1
[14] = tested on: Staphylococcus aureus; test: In vitro antibacterial activity was tested for Staphylococcus aureus H228; type: functional; summary of the method: as §1
[15] = tested on: Escherichia coli; test: In vitro antibacterial activity was tested for Escherichia coli H560; type: functional; summary of the method: as §1
[16] = tested on: Escherichia coli; test: In vitro antibacterial activity was tested for Escherichia coli Vogel; type: functional; summary of the method: as §1
[17] = tested on: Pseudomonas aeruginosa; test: In vitro antibacterial activity was tested for Pseudomonas aeruginosa UI-18; type: functional; summary of the method: as §1

Row | Compound | IC50 [1] [µg/mL] | MIC [2] [µg/mL] | MIC [3] [µg/mL] | MIC [4] [µg/mL] | MIC [5] [µg/mL] | MIC [6] [µg/mL] | MIC [7] [µg/mL] | MIC [8] [µg/mL] | MIC [9] [µg/mL] | MIC [10] [µg/mL] | MIC [11] [µg/mL] | MIC [12] [µg/mL] | MIC [13] [µg/mL] | MIC [14] [µg/mL] | MIC [15] [µg/mL] | MIC [16] [µg/mL] | MIC [17] [µg/mL]
1 | CCOc1c(N2CCC(N)C2)c(F)cc2c(=O)c(C(=O)O)cn(C3CC3)c12 (stereo not drawn) | 210 (≈ 559 µM) | 3.1 (≈ 8.26 µM) | 0.8 (≈ 2.13 µM) | 0.4 (≈ 1.07 µM) | 1.6 (≈ 4.26 µM) | 0.1 (≈ 0.266 µM) | 0.8 (≈ 2.13 µM) | 0.013 (≈ 0.0346 µM) | 0.2 (≈ 0.533 µM) | 3.1 (≈ 8.26 µM) | 0.2 (≈ 0.533 µM) | 0.1 (≈ 0.266 µM) | 0.1 (≈ 0.266 µM) | 0.05 (≈ 0.133 µM) | 0.05 (≈ 0.133 µM) | 0.05 (≈ 0.133 µM) | 3.1 (≈ 8.26 µM)
2 | NC1CCCN(c2c(F)cc3c(=O)c(C(=O)O)cn(C4CC4)c3c2Cl)C1 (stereo not drawn) | – | 0.2 (≈ 0.527 µM) | 0.4 (≈ 1.05 µM) | – | 0.2 (≈ 0.527 µM) | – | 0.1 (≈ 0.263 µM) | – | – | 0.4 (≈ 1.05 µM) | – | – | – | – | – | – | –
3 | NC1CCCN(c2nc3c(cc2F)c(=O)c(C(=O)O)cn3C2CC2)C1 (stereo not drawn) | – | 6.3 (≈ 18.2 µM) | 6.3 (≈ 18.2 µM) | – | 25 (≈ 72.2 µM) | – | 0.8 (≈ 2.31 µM) | – | – | > 25 | – | – | – | – | – | – | –
4 | COc1c(N2CC[C@H](N)C2)c(F)c(N)c2c(=O)c(C(=O)O)cn(C3CC3)c12 | – | 1.6 (≈ 4.25 µM) | 1.6 (≈ 4.25 µM) | 0.2 (≈ 0.531 µM) | 1.6 (≈ 4.25 µM) | 0.05 (≈ 0.133 µM) | 0.8 (≈ 2.13 µM) | 0.013 (≈ 0.0345 µM) | 0.05 (≈ 0.133 µM) | 3.1 (≈ 8.24 µM) | 0.1 (≈ 0.266 µM) | 0.1 (≈ 0.266 µM) | 0.025 (≈ 0.0664 µM) | 0.025 (≈ 0.0664 µM) | 0.05 (≈ 0.133 µM) | 0.05 (≈ 0.133 µM) | 0.8 (≈ 2.13 µM)
5 | Nc1c(F)c(N2CCCC(N)C2)c(F)c2c1c(=O)c(C(=O)O)cn2C1CC1 (stereo not drawn) | 19 (≈ 50.2 µM) | – | – | – | – | – | – | – | – | – | – | – | – | – | – | – | –
6 | COc1c(N2CC[C@@H](N)C2)c(F)cc2c(=O)c(C(=O)O)cn(C3CC3)c12 | – | 0.2 (≈ 0.553 µM) | 0.4 (≈ 1.11 µM) | 0.05 (≈ 0.138 µM) | 0.4 (≈ 1.11 µM) | 0.025 (≈ 0.0692 µM) | 0.5 (≈ 1.38 µM) | 0.025 (≈ 0.0692 µM) | 0.05 (≈ 0.138 µM) | 0.8 (≈ 2.21 µM) | 0.025 (≈ 0.0692 µM) | 0.05 (≈ 0.138 µM) | 0.05 (≈ 0.138 µM) | 0.05 (≈ 0.138 µM) | 0.025 (≈ 0.0692 µM) | 0.025 (≈ 0.0692 µM) | 0.8 (≈ 2.21 µM)
7 | COc1c(N2CCC(N)CC2)c(F)c(N)c2c(=O)c(C(=O)O)cn(C3CC3)c12 | 60 (≈ 154 µM) | 3.1 (≈ 7.94 µM) | 1.6 (≈ 4.1 µM) | 0.4 (≈ 1.02 µM) | 3.1 (≈ 7.94 µM) | 0.1 (≈ 0.256 µM) | 0.8 (≈ 2.05 µM) | 0.013 (≈ 0.0333 µM) | 0.025 (≈ 0.064 µM) | 3.1 (≈ 7.94 µM) | 0.2 (≈ 0.512 µM) | 0.05 (≈ 0.128 µM) | 0.013 (≈ 0.0333 µM) | 0.05 (≈ 0.128 µM) | 0.05 (≈ 0.128 µM) | 0.1 (≈ 0.256 µM) | 1.6 (≈ 4.1 µM)
8 | COc1c(N2CCNCC2)c(F)cc2c(=O)c(C(=O)O)cn(C3CC3)c12 | – | 0.4 (≈ 1.11 µM) | 3.1 (≈ 8.58 µM) | 0.1 (≈ 0.277 µM) | 0.8 (≈ 2.21 µM) | 0.025 (≈ 0.0692 µM) | 0.4 (≈ 1.11 µM) | 0.05 (≈ 0.138 µM) | 0.1 (≈ 0.277 µM) | 1.6 (≈ 4.43 µM) | 0.1 (≈ 0.277 µM) | 0.2 (≈ 0.553 µM) | 0.1 (≈ 0.277 µM) | 0.2 (≈ 0.553 µM) | 0.025 (≈ 0.0692 µM) | 0.05 (≈ 0.138 µM) | 0.8 (≈ 2.21 µM)
9 | COc1c(N2CCC(CN)CC2)c(F)cc2c(=O)c(C(=O)O)cn(C3CC3)c12 | 94 (≈ 241 µM) | 0.4 (≈ 1.03 µM) | 0.4 (≈ 1.03 µM) | 0.4 (≈ 1.03 µM) | 0.8 (≈ 2.05 µM) | 0.1 (≈ 0.257 µM) | 0.4 (≈ 1.03 µM) | 0.05 (≈ 0.128 µM) | 0.025 (≈ 0.0642 µM) | 0.8 (≈ 2.05 µM) | 0.2 (≈ 0.514 µM) | 0.05 (≈ 0.128 µM) | 0.025 (≈ 0.0642 µM) | 0.1 (≈ 0.257 µM) | 0.1 (≈ 0.257 µM) | 0.1 (≈ 0.257 µM) | 1.6 (≈ 4.11 µM)
10 | COc1c(N2CCCC(N)C2)c(F)cc2c(=O)c(C(=O)O)cn(C3CC3)c12 (stereo not drawn) | – | 0.2 (≈ 0.533 µM) | 0.8 (≈ 2.13 µM) | 0.4 (≈ 1.07 µM) | 0.4 (≈ 1.07 µM) | 0.1 (≈ 0.266 µM) | 0.4 (≈ 1.07 µM) | 0.006 (≈ 0.016 µM) | 0.013 (≈ 0.0346 µM) | 0.8 (≈ 2.13 µM) | 0.2 (≈ 0.533 µM) | 0.025 (≈ 0.0666 µM) | 0.013 (≈ 0.0346 µM) | 0.05 (≈ 0.133 µM) | 0.05 (≈ 0.133 µM) | 0.1 (≈ 0.266 µM) | 1.6 (≈ 4.26 µM)
11 | CCOc1c(N2CCCC(N)C2)c(F)cc2c(=O)c(C(=O)O)cn(C3CC3)c12 (stereo not drawn) | 210 (≈ 539 µM) | – | – | 0.8 (≈ 2.05 µM) | – | 0.4 (≈ 1.03 µM) | – | 0.025 (≈ 0.0642 µM) | 0.2 (≈ 0.514 µM) | – | 0.4 (≈ 1.03 µM) | 0.2 (≈ 0.514 µM) | 0.2 (≈ 0.514 µM) | 0.1 (≈ 0.257 µM) | 0.2 (≈ 0.514 µM) | 0.2 (≈ 0.514 µM) | 3.1 (≈ 7.96 µM)
